PDI inh: blocks human protein disulfide isomerase activity; P07237; PDI insulin aggregation turbidity, A650, 90 min; inhibition, % at 10 µM; 0.052% of 350,000 active; AID 588391;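 active = mean inhibition across replicates of 30% or more, whatever share of single replicates reach that level; inconclusive = mean inhibition below 30% while every single replicate reaches 30%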
Target sequence (P07237 whole entry, looked up): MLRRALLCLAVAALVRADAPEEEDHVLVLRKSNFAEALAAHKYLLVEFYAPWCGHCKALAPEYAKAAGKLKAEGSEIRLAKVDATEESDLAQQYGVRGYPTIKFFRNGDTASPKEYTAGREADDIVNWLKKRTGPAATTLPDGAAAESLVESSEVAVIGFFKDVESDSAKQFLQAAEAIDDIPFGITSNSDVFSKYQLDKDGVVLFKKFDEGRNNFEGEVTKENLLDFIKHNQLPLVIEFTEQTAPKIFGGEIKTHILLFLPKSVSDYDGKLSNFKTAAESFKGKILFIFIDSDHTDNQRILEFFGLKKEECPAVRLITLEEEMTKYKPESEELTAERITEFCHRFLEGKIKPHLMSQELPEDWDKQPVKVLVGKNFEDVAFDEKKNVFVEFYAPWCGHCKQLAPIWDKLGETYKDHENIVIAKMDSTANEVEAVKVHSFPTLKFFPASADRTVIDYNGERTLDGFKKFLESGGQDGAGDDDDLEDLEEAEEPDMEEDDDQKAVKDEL
DENV2 CPE: protects cells from dengue virus 2 cytopathic effect; DENV2-infected cells, cytopathic effect rescue, plate reader; CPE inhibition, % at 9.99 µM; 1.7% of 350,000 active; AID 651640; in the data active = CPE inhibition above about 20%, passing the limit was not always enough; inconclusive = no clear call, values can overlap the other calls; tested in BHK-21 cells;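 also: 0% = median of neutral control wells and 100% = median of positive control wells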
Statin myotox sup: suppression of simvastatin myotoxicity; C2C12 myotubes + simvastatin, ATP luminescence, 48 h; scaled: DMSO 0, geranylgeraniol control 100; rescue of ATP level, % at 7.49 µM; 0.78% of 330,000 active;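 active = mean ATP rescue above about 67%, or every replicate alone reaching that limit, limit read from the data, passing the limit was not always enough; inconclusive = no clear call, values can overlap the other calls; inactive = mean under the limit and some replicate under it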;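 also: myotubes were challenged with 10 µM simvastatin during compound exposure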
CFTR F508del cor: CFTR F508del correction in bronchial cells | activity (quench increase), % at 7.58 µM | AID 720511 | CFBE cells, YFP halide quenching; stimulated with forskolin plus potentiator P3; % fluorescence drop versus neutral controls | 0.36% of 350,000 active;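 active = mean added fluorescence quench of at least 8% versus neutral control, with both replicates also reaching 8%; inconclusive = only one of the mean or replicate conditions met; inactive = mean below 8% and not both replicates reaching 8%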;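 also: cells transiently co-express mutant CFTR-F508del with the halide-sensitive YFP; corrector assay measuring rescue of mutant channel to the surface after 24 h compound exposure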
ERp5 inh: ERp5 (human) disulfide isomerase inhibition | ERp5 insulin aggregation, absorbance 650 nm, 90 min | inhibition, % at 9.99 µM | AID 651711 | Q15084 | 0.05% of 350,000 active;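 active = mean replicate inhibition above about 25%, with every replicate also reaching it, limit read from the data, passing the limit was not always enough; inconclusive = only one of those two criteria met; inactive = neither criterion met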
Cneo AK release: causes C. neoformans cell lysis. adenylate kinase release luminescence, 4 h; normalised: neutral wells 0, clomiphene wells 100. lysis activity, % at 15 µM. 0.2% of 360,000 active. AID 651654;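 active = mean lysis activity across replicates of at least 80%, whatever share of replicates individually reach that level; inactive = mean lysis activity below 80%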
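Material: C. neoformans cells; Schedule: 4 h static compound exposure, 37 °C, read 1 h post-reagent; Measured by: adenylate kinase release luminescence; Read-out: signal increase indicating cell lysis; Controls: Clomiphene as positive lysis control.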
* = called active by the depositor; ? = inconclusive; · = not tested or not shown; ! = not confirmed by another sample. An excerpt weighted towards active compounds, which were near 2.3% of everything screened.

SMILES	PDI inh	DENV2 CPE	Statin myotox sup	CFTR F508del cor	ERp5 inh	Cneo AK release
CC(C)(C)S(=O)N1Cc2cc(C(=O)NCc3ccc4c(c3)OCO4)nc(-c3cccc(C#CCC4CCCC4)c3)c2[C@@H]1CCO (stereo partly drawn)	·	49.4*	·	5.9	2.0	·
C[C@H](O)C#Cc1ccc2c(c1)O[C@H](CN(C)C(=O)C1CCCCC1)[C@H](C)CN([C@@H](C)CO)S2(=O)=O	·	-1.4	-2.3	3.7	-0.1	93.8*
O=C(CC1CC1)N1CC(=O)N2[C@H](CO)[C@H](c3ccc(C#Cc4cccc(F)c4)cc3)[C@H]2C1	·	4.1	·	2.7	-2.0	·
C[C@@H]1CN([C@@H](C)CO)C(=O)Cc2cc(NC(=O)Cc3ccccc3)ccc2O[C@@H]1CN(C)S(C)(=O)=O	·	-0.9	-2.6	1.9	-0.2	-2.7
CN1c2ccc(-c3ccccc3F)cc2[C@@H]2[C@@H](CCN2C(=O)c2cccc(F)c2)[C@@H]1CO	·	75.7*	39.5	-1.9	·	-20.5
CCCNC(=O)N1[C@H](CO)[C@H](c2ccccc2)[C@@H]1CNC(=O)C1CCCC1	·	22.1*	·	-0.5	0.7	·
C[C@@H]1CCCCO[C@H](CN(C)S(=O)(=O)c2ccccc2)[C@@H](C)CN([C@@H](C)CO)C(=O)c2cc(NC(=O)CCCN(C)C)ccc2O1	·	110.6*	·	-0.2	-3.0	56.5
C[C@H]1CN([C@@H](C)CO)C(=O)c2cc(NC(=O)CCC(F)(F)F)ccc2O[C@H]1CN(C)C(=O)Nc1ccccc1	·	3.5	3.0	1.3	-1.5	-5.6
COc1ccc(C[C@H]2CN3C(=NC[C@@H]3C(C)C)N2C[C@H](C)NC(=O)c2ccc(C)c(Br)c2)cc1	-1.1	-15.7	-21.5	-0.2	10.7	-0.2
CC(C)(C)c1ccc(OCC(=O)N/N=C/c2cc(Br)ccc2OC(=O)c2ccco2)cc1	-9.2	·	135.3*	·	·	-0.4
COc1cccc(C(=O)NCC(=O)N2CCC(C)CC2)c1	6.5	·	99.1*	·	·	-0.7
Cc1noc(C)c1S(=O)(=O)Nc1ccc2c(c1)CC(=O)N([C@H](C)CO)C[C@@H](C)[C@@H](CN(C)C(=O)NC(C)C)O2	·	45.7*	-12.3	1.0	2.4	-3.1
COc1ccc(S(=O)(=O)N(C)C[C@H]2OCCCC[C@@H](C)Oc3ccc(NC(=O)CCCN(C)C)cc3C(=O)N([C@H](C)CO)C[C@@H]2C)cc1	·	6.2	·	1.3	-1.1	-2.1
COCCNC(=O)C[C@@H]1CC[C@@H]2[C@H](COC[C@H](O)CN2S(=O)(=O)c2ccccc2F)O1	·	14.2	-0.6	-0.7	-3.6	0.9
CCC(C)[C@H](NC(=O)[C@@H]1Cc2ccccc2CN1)C(=O)NCc1ccc(OC)cc1 (stereo partly drawn)	·	?	-3.2	-3.0	0.6	-0.6
Cc1cc(C(=O)Nc2cccc3c2O[C@H](CN(C)S(=O)(=O)c2ccccc2)[C@H](C)CN([C@H](C)CO)C3=O)n(C)n1	·	-12.9	-5.9	1.4	-8.9	90.0*
O=c1[nH]c(=S)[nH]c2c1C(c1ccc(Cl)c(Cl)c1)OC(CCc1ccccc1)C2 (stereo not drawn)	·	18.5	·	3.1	-0.4	·
C[C@@H]1CN([C@@H](C)CO)C(=O)c2ccccc2-c2ccccc2CO[C@H]1CN(C)S(=O)(=O)c1ccc([N+](=O)[O-])cc1	·	10.1	·	4.0	3.9	·
CCC(C)c1ccc(NC(=O)NCCN2CCCCC2)cc1 (stereo not drawn)	-6.6	29.7*	-7.9	-2.6	2.4	4.3
O=C(C[C@@H]1C[C@H]2c3cc(NC(=O)Nc4ccc(C(F)(F)F)cc4)ccc3O[C@H]2[C@@H](CO)O1)NCc1ccccn1	·	0.7	-0.6	-3.2	-3.3	10.4
C[C@H](CO)N1C[C@H](C)[C@@H](CN(C)S(C)(=O)=O)Oc2ccc(NC(=O)Cc3ccccc3)cc2CC1=O	·	23.1*	4.0	-1.9	-1.5	6.9
COc1ccc(NC(=O)CSc2nnc(NC(=O)C3CC3)s2)cc1OC	8.4	-0.8	-2.1	-0.3	26.1*	2.5
Nn1c(SCC(=O)Nc2ccc3c(c2)OCO3)nnc1C(F)(F)F	1.7	2.4	·	0.0	11.6	·
C[C@@H]1CCCCO[C@@H](CN(C)CC2CC2)[C@H](C)CN([C@H](C)CO)C(=O)c2cc(NC(=O)CCCN(C)C)ccc2O1	·	43.2*	·	0.8	·	·
CC(C)(C)S(=O)N1Cc2cc(C(=O)NCc3ccc4c(c3)OCO4)nc(-c3cccc(C#CCC4CCCC4)c3)c2[C@H]1CCO (stereo partly drawn)	·	6.5	·	3.6	-2.2	·
SMILES	PDI inh	DENV2 CPE	Statin myotox sup	CFTR F508del cor	ERp5 inh	Cneo AK release
C[C@@H]1CN([C@H](C)CO)S(=O)(=O)c2ccc(C#Cc3ccc(F)cc3)cc2O[C@@H]1CN(C)S(=O)(=O)c1ccc(F)cc1	·	0.1	7.9	4.2	-3.2	0.9
Cc1noc(C)c1S(=O)(=O)Nc1ccc2c(c1)C(=O)N([C@@H](C)CO)C[C@@H](C)[C@H](CN(C)CC1CC1)O2	·	-7.4	9.2	1.3	-7.3	3.9
COc1ccccc1CNC(=S)NCc1ccc(Cl)cc1	0.3	3.1	-5.9	-1.8	3.4	136.7*
C[C@H](CO)N1C[C@H](C)[C@H](CN(C)C(=O)Nc2ccc(C(F)(F)F)cc2)OCCCC[C@H](C)Oc2ccc(NC(=O)c3ccccc3)cc2C1=O	·	3.3	112.1*	-3.3	0.6	1.0
COC(=O)C1=C(C)N(Cc2ccc(Br)cc2)C(=S)NC1c1ccc(F)cc1 (stereo not drawn)	·	-6.6	·	1.5	-0.7	·
CCN1CCN(CCNC(=O)c2ccc(CS(=O)(=O)c3c(Cl)cccc3Cl)o2)CC1	·	?	16.8	-4.4	0.5	1.0
C[C@H](CO)N1C[C@H](C)[C@H](CN(C)S(=O)(=O)c2ccccc2F)Oc2cc(-c3ccccc3)ccc2S1(=O)=O	·	-6.5	-100.1	1.4	-5.1	-5.5
O=C(Nc1ccc(F)cc1)N1CCCCN2[C@@H](CO)[C@H](c3ccc(-c4ccncc4)cc3)[C@@H]2C1	·	30.2*	·	-0.7	-7.4	-0.3
C=CCOc1ccc2c(OC)c3ccoc3nc2c1OC	-3.5	·	92.1*	·	·	-3.1
C[C@@H]1CN([C@@H](C)CO)C(=O)c2cc(NC(=O)Nc3cccc4ccccc34)ccc2O[C@@H](C)CCCCO[C@@H]1CN(C)CC1CCCCC1	·	-3.4	·	-1.1	-3.9	-1.6
CCNC(=O)[C@@H]1[C@@H](CO)[C@@H]2Cn3c(ccc(-c4ccc(F)cc4)c3=O)[C@@H]2N1C	·	12.7	·	-3.9	-5.4	·
CO[C@H]1CN(C)C(=O)c2cc(NC(=O)C3CC3)ccc2OC[C@@H](C)NC[C@@H]1C	·	-1.2	13.3	0.9	-0.8	-16.8
O=C(N[C@H]1CC[C@H](CCn2cc(-c3ccccn3)nn2)O[C@H]1CO)c1ccc(F)cc1	·	-0.1	-0.4	-2.9	2.6	83.1*
CC(NC(=O)c1c(N)[nH]c(C(=O)c2ccc(Cl)cc2)c1-c1ccc(Br)cc1)c1cccc2ccccc12 (stereo not drawn)	·	38.8*	·	-1.9	1.7	·
C=CCc1ccccc1OCCCCN1CCCC1	-0.1	·	80.2*	·	·	2.0
